Results pooled from the literature.
Lines come from different studies, so protocols differ.
Target: Serine/threonine-protein kinase N2 (PKN2, Homo sapiens, UniProt Q16513)

For CN1CCN(C(=O)c2ccc(NC(=O)Nc3ccc(N(C)c4ccnc(Nc5ccc(CS(C)(=O)=O)cc5)n4)cc3)cc2)CC1, the remaining binding was 100% (binding; 1 µM).
The inhibition of C=CC(=O)N1CCC([C@@H]2CCNc3c(C(N)=O)c(-c4ccc(Oc5ccccc5)cc4)nn32)CC1 is reported as 24% (enzyme activity; inhibitor; 1 µM).
For Cc1cc(O)c(-c2ccc([C@@H](C)CN(C)C)cc2)c2c1[nH]c(=O)c1sccc12, the inhibition was 13.8% (enzyme activity; inhibitor; 0.1 µM).
Cc1ccc(NC(=O)c2ccnc(C(F)(F)F)c2)cc1-c1cc(OCCO)nc(N2CCOCC2)c1 gave a remaining binding of 89% (binding; 1 µM).
CCCCC(=O)Nc1ccc(-c2ccc3ncn(CCC)c(=O)c3c2)cn1 has a remaining binding of 87% (binding; competition with immobilised ligand; 0.5 µM).
C1=C/COCc2cc(ccc2OCCN2CCCC2)Nc2nccc(n2)-c2cccc(c2)COC/1 gave a remaining binding of 100% (binding; 0.1 µM).
CC(C)S(=O)(=O)c1ccc2nccc(Nc3ccc4sc(C5CCCC5)nc4c3)c2c1 has an activity vs control of 116% (enzyme activity; inhibitor; 1 µM).
CC#CC(=O)N1CCC[C@H]1c1nc(-c2ccc(C(=O)Nc3ccccn3)cc2)c2c(N)nccn12 gave an inhibition of 0% (enzyme activity; inhibitor; 1 µM).
